In the RNAGym collection of RNA variant scans (doi:10.1038/s41586-018-0170-7):

B1: tRNA (parent)
chain: GUUCCGUUGGCGUAAUGGUAACGCGUCUCCCUCCUAAGGAGAAGACUGCGGGUUCGAGUCCCGUACGGAACG

Variants of: B1
Assay: yeast fitness, log relative to wild type (ln ratio); higher = fitter; tRNA-Arg(CCU), competitive growth, 37 C, 1 M NaCl
Summary of the method: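 Fitness is the natural log of each genotype's generations divided by the wild type's. Generations were derived as OD-scaled log2 output/input frequency from 125 bp paired-end Illumina counts, weighting replicates by inverse variance. Pools of the tRNA-Arg(CCU) variant library, on a HIS3 centromeric plasmid in BY4742 lacking the chromosomal gene, grew ~6.5 generations (~26.5 h) in SC-HIS 1M NaCl at 37 °C after 4 generations in SC-HIS at 30 °C.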

Q: Which “yeast fitness (ln)” value does the source give for AUUCCGUUGGCGUAAUGGUAACGCGUCUCCCUCCUAAGGAGACGACUGCGGGUUCGAGUCCCGUAUGGGUUG here?
A: The value was -0.338.

Q: With GCUCCUUUGGCGUAAUGGUAACGCGUUUCCCUCCUAAGGAGACGAUUGCGGGUUCGAGUCCCGUACGGAACG as the variant, how does the “yeast fitness (ln)” value read?
A: The value was -0.0629.

Q: With GUUCCGUUGGCGUAAUGGUAACGCGUCUCCCUCCUAAGGAGACGACUGCGGGUUCGAGUCCCGUAAGGAUUG as the variant, how does the “yeast fitness (ln)” value read?
A: Its value is -0.268.

Q: Which “yeast fitness (ln)” value does the source give for GUUCCGUUGGCGUAAUGGUAACGCGUUUCCCUCCUAAGGAGAAGAUUGCGGGUUCGAGUCCCGUAUGGAGCG here?
A: Its value is -0.315.

Q: For AUUCCAUUGGCGUAAUGGUAACGCGUUUCCCUCCUAAGGAGACGACUGCGGGUUCGAGUCCCGUACGGAAUG, which “yeast fitness (ln)” value is on record?
A: The value was -0.213.

Q: With ACUCCAUUGGCGUAAUGGUAACGCGUUUCCCUCCUAAGGAGACGAUUGCGGGUUCGAGUCCCGUAUGGGUCG as the variant, how does the “yeast fitness (ln)” value read?
A: The value was -0.416.

Q: With AGUCCGUUGGCGUAAUGGUAACGCGUCUCCCUCCUAAGGAGACGAUUGCGGGUUCGAGUCCCGUACGGGUCG as the variant, how does the “yeast fitness (ln)” value read?
A: Its value is -0.132.

Q: For GCUCCUUUGGCGUAAUGGUAACGCGUUUCCCUCCUAAGGAGACGACUGCGGGUUCGAGUCCCGUAUGGGGUG, which “yeast fitness (ln)” value is on record?
A: Its value is -0.347.

Q: For GUUCCGUUGGCGUAAUGGUAACGCGUCUCCCUCCUAAGGAGAAGACUGCGGGUUCGAGUCCCGUACGGAGCG, which “yeast fitness (ln)” value is on record?
A: The value was -0.00424.

Q: With AUUCCGUUGGCGUAAUGGUAACGCGUUUCCCUCCUAAGGAGACGACUGCGGGUUCGAGUCCCGUAUGGAACG as the variant, how does the “yeast fitness (ln)” value read?
A: The value was -0.242.

Q: With GCUCCAUUGGCGUAAUGGUAACGCGUCUCCCUCCUAAGGAGACGACUGCGGGUUCGAGUCCCGUAUGGAUCG as the variant, how does the “yeast fitness (ln)” value read?
A: Its value is -0.06.

Q: For GUUCCGUUGGCGUAAUGGUAACGCGUUUCCCUCCUAAGGAGACGACUGCGGGUUCGAGUCCCGUAUGGAGCG, which “yeast fitness (ln)” value is on record?
A: Its value is -0.227.

Q: With GUUCCUUUGGCGUAAUGGUAACGCGUUUCCCUCCUAAGGAGACGAUUGCGGGUUCGAGUCCCGUAAGGAUUG as the variant, how does the “yeast fitness (ln)” value read?
A: The value was -0.357.

Q: With AUUCCGUUGGCGUAAUGGUAACGCGUCUCCCUCCUAAGGAGACGAUUGCGGGUUCGAGUCCCGUAUGGGGUG as the variant, how does the “yeast fitness (ln)” value read?
A: Its value is -0.263.

Q: With AGUCCUUUGGCGUAAUGGUAACGCGUUUCCCUCCUAAGGAGAAGACUGCGGGUUCGAGUCCCGUACGGAUUG as the variant, how does the “yeast fitness (ln)” value read?
A: The value was -0.305.

Q: For GGUCCUUUGGCGUAAUGGUAACGCGUCUCCCUCCUAAGGAGACGACUGCGGGUUCGAGUCCCGUACGGGGCG, which “yeast fitness (ln)” value is on record?
A: The value was -0.237.

Q: For AUUCCAUUGGCGUAAUGGUAACGCGUCUCCCUCCUAAGGAGACGACUGCGGGUUCGAGUCCCGUACGGGAUG, which “yeast fitness (ln)” value is on record?
A: The value was -0.335.

Q: Which “yeast fitness (ln)” value does the source give for ACUCCGUUGGCGUAAUGGUAACGCGUUUCCCUCCUAAGGAGAAGACUGCGGGUUCGAGUCCCGUAUGGAGCG here?
A: The value was -0.0715.

Q: Which “yeast fitness (ln)” value does the source give for GUUCCAUUGGCGUAAUGGUAACGCGUCUCCCUCCUAAGGAGAAGACUGCGGGUUCGAGUCCCGUAUGGGGCG here?
A: Its value is -0.0412.

Q: Which “yeast fitness (ln)” value does the source give for GGUCCUUUGGCGUAAUGGUAACGCGUCUCCCUCCUAAGGAGACGACUGCGGGUUCGAGUCCCGUACGGAGUG here?
A: Its value is -0.282.

Q: For GUUCCUUUGGCGUAAUGGUAACGCGUUUCCCUCCUAAGGAGAAGAUUGCGGGUUCGAGUCCCGUAAGGGACG, which “yeast fitness (ln)” value is on record?
A: The value was -0.0559.

Q: Which “yeast fitness (ln)” value does the source give for ACUCCGUUGGCGUAAUGGUAACGCGUCUCCCUCCUAAGGAGAAGACUGCGGGUUCGAGUCCCGUAAGGAUCG here?
A: Its value is -0.0191.

Q: For GCUCCGUUGGCGUAAUGGUAACGCGUUUCCCUCCUAAGGAGACGAUUGCGGGUUCGAGUCCCGUAUGGAAUG, which “yeast fitness (ln)” value is on record?
A: The value was -0.174.

Q: Which “yeast fitness (ln)” value does the source give for AGUCCGUUGGCGUAAUGGUAACGCGUCUCCCUCCUAAGGAGAAGACUGCGGGUUCGAGUCCCGUAAGGAACG here?
A: The value was -0.0852.

Q: Which “yeast fitness (ln)” value does the source give for AUUCCUUUGGCGUAAUGGUAACGCGUCUCCCUCCUAAGGAGACGAUUGCGGGUUCGAGUCCCGUAAGGGGUG here?
A: Its value is -0.393.

Q: For AGUCCUUUGGCGUAAUGGUAACGCGUUUCCCUCCUAAGGAGACGAUUGCGGGUUCGAGUCCCGUAUGGAUCG, which “yeast fitness (ln)” value is on record?
A: The value was -0.383.

Q: With GUUCCUUUGGCGUAAUGGUAACGCGUUUCCCUCCUAAGGAGACGACUGCGGGUUCGAGUCCCGUACGGAACG as the variant, how does the “yeast fitness (ln)” value read?
A: Its value is -0.197.

Q: Which “yeast fitness (ln)” value does the source give for AUUCCAUUGGCGUAAUGGUAACGCGUUUCCCUCCUAAGGAGACGAUUGCGGGUUCGAGUCCCGUAUGGAUCG here?
A: The value was -0.318.

Q: Which “yeast fitness (ln)” value does the source give for GGUCCUUUGGCGUAAUGGUAACGCGUCUCCCUCCUAAGGAGAAGAUUGCGGGUUCGAGUCCCGUAAGGAUCG here?
A: Its value is 0.00118.

Q: For GGUCCUUUGGCGUAAUGGUAACGCGUCUCCCUCCUAAGGAGAAGAUUGCGGGUUCGAGUCCCGUACGGGUCG, which “yeast fitness (ln)” value is on record?
A: The value was -0.402.

Q: Which “yeast fitness (ln)” value does the source give for GCUCCAUUGGCGUAAUGGUAACGCGUCUCCCUCCUAAGGAGACGACUGCGGGUUCGAGUCCCGUAAGGAUUG here?
A: Its value is -0.261.

Q: Which “yeast fitness (ln)” value does the source give for GCUCCGUUGGCGUAAUGGUAACGCGUUUCCCUCCUAAGGAGAAGAUUGCGGGUUCGAGUCCCGUAUGGGUUG here?
A: Its value is -0.411.

Q: With AUUCCUUUGGCGUAAUGGUAACGCGUUUCCCUCCUAAGGAGAAGAUUGCGGGUUCGAGUCCCGUACGGGUUG as the variant, how does the “yeast fitness (ln)” value read?
A: The value was -0.431.

Q: Which “yeast fitness (ln)” value does the source give for AUUCCAUUGGCGUAAUGGUAACGCGUCUCCCUCCUAAGGAGAAGAUUGCGGGUUCGAGUCCCGUAUGGGGUG here?
A: Its value is -0.0914.

Q: With GCUCCUUUGGCGUAAUGGUAACGCGUCUCCCUCCUAAGGAGACGAUUGCGGGUUCGAGUCCCGUACGGGUCG as the variant, how does the “yeast fitness (ln)” value read?
A: The value was -0.0621.

Q: For GUUCCGUUGGCGUAAUGGUAACGCGUUUCCCUCCUAAGGAGAAGACUGCGGGUUCGAGUCCCGUAAGGGGCG, which “yeast fitness (ln)” value is on record?
A: The value was -0.25.

Q: Which “yeast fitness (ln)” value does the source give for AGUCCAUUGGCGUAAUGGUAACGCGUUUCCCUCCUAAGGAGACGACUGCGGGUUCGAGUCCCGUAUGGGGCG here?
A: Its value is -0.447.

Q: With GGUCCGUUGGCGUAAUGGUAACGCGUUUCCCUCCUAAGGAGACGACUGCGGGUUCGAGUCCCGUAUGGAAUG as the variant, how does the “yeast fitness (ln)” value read?
A: The value was -0.364.
